From ChEMBL document CHEMBL3526029, “Disposition and metabolism of GSK2251052 in humans: a novel boron-containing antibiotic” (Drug Metab Dispos, 2013)

What was measured:
[1] = Total drug recovery in healthy human at 1500 mg, iv infusion for 1 hr as single dose after 264 hrs; type: ADME, organism-based; details: in vivo, read-out: Drug recovery
Outline: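 Six healthy adult males, fasted ≥10 h, got one 1500 mg [14C]GSK2251052 dose ([…], 0.56 MBq) as a constant-rate 1-h IV infusion in 0.9% NaCl. Urine was collected at 0–6, 6–12 and 12–24 h, then in 24-h blocks to 336 h; feces in 24-h blocks. Urine was counted directly by LSC; feces were homogenized and combusted in duplicate before LSC. Cumulative recovery is given as mean % of dose.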

Homo sapiens = assay: Toxicity in healthy human assessed as mortality at 1500 mg, iv infusion for 1 hr as single dose; type: organism-based; details: in vivo
Outline: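 Single-center, open-label phase I study in six healthy adult males, fasted ≥10 h. Each got one 1500 mg [14C]GSK2251052 dose as a constant-rate 1-h IV infusion. Safety was monitored throughout, with follow-up for at least 336 h after dosing.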

[2] = Drug metabolism in healthy human urine assessed as (S)-3-(3-(acetamidomethyl)-1-hydroxy-1,3-dihydrobenzo[c][1,2]oxaborol-7-yloxy)propanoicacid formation at 1500 mg, iv infusion for 1 hr as single dose by mass spectrometry; type: ADME, organism-based; details: in vivo
Outline: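 Urine was collected through 336 h after a 1500 mg [14C] i.v. 1-h infusion to six men. Samples were pooled by weight (0–120 h per subject; 120–336 h composite) and centrifuged. Profiling used HPLC (Atlantis T3, ammonium acetate pH 4.5/methanol, 30°C) with fraction radioactivity counting. Identity came from Orbitrap positive-ion accurate mass. Values were given as % dose, corrected for recovery.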

- dose excreted at 264 h [1]: 97%
- Drug recovery [2]: metabolite_detected
SMILES: Cl.N[14CH2][C@H]1OB(O)c2c(OCCCO)cccc21
- Activity (Homo sapiens): Non-toxic
